Data from ChEMBL document CHEMBL1138182, “Structure activity relationships of 5-, 6-, and 7-methyl-substituted azepan-3-one cathepsin K inhibitors” (J Med Chem, 2006).

Assays:
[1] = Clearance in iv dosed Sprague-Dawley rat; type: ADME, organism-based; settings: in vivo
Method in brief: (§1)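 Male Sprague-Dawley rats, n = 3, iv/po crossover. Dosed iv as a 1-2 mg/kg 0.5-h infusion through an indwelling femoral vein catheter, then 2-4 mg/kg oral gavage 2 days later. Vehicle: aqueous, <2% DMSO, <20% hydroxypropyl-β-cyclodextrin. Tail-vein plasma sampled at timed intervals, measured by LC/MS/MS (LLOQ 1.0-10 ng/mL). Noncompartmental analysis.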

[2] = Volume of distribution in iv dosed Sprague-Dawley rat; type: ADME, organism-based; settings: in vivo, read-out: Vdss; method in brief: as §1
Cathepsin B = Cathepsin B (Homo sapiens, UniProt P07858); test: Inhibition of human cathepsin B; settings: read-out: Ki app
Method in brief: (§2)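 Recombinant human enzyme with fluorogenic substrate, typically Cbz-Phe-Arg-AMC, in 100 mM sodium acetate pH 5.5 with 20 mM cysteine and 5 mM EDTA, at ambient temperature. Enzyme added last to inhibitor plus substrate. AMC fluorescence read at ex 360/em 460. Progress curves at variable inhibitor concentrations were fitted for Ki,app, by competitive velocity equation or slow-binding exponential.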

[3] = Permeability in artificial membrane; type: ADME, cell membranes; settings: PAMPA; read-out: permeability
[4] = Oral bioavailability in Sprague-Dawley rat; type: ADME, organism-based; settings: in vivo; method in brief: as §1
Cathepsin K [5] = molecular target: T1, Cathepsin K (Homo sapiens, UniProt P43235); test: Inhibition of human cathepsin K; settings: read-out: Ki app
T1 sequence (P43235 whole entry): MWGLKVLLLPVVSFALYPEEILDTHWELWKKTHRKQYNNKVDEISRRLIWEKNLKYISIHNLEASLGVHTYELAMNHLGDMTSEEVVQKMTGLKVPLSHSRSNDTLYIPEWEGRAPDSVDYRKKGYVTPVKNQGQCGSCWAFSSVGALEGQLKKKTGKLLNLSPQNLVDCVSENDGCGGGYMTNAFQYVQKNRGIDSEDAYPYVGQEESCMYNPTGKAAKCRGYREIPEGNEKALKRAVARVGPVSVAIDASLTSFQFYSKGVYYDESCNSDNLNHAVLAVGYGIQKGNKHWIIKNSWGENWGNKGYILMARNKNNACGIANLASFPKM

[6] = Permeability in MDCK cells at 10 uM; type: ADME, cell-based, Canis lupus familiaris; settings: dog, read-out: permeability
Method in brief: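 MDCK cells at passage 60-80, grown in MEM + 10% FBS at 37 °C, 5% CO2, seeded on Transwells and assayed 3 days after seeding. After ~1 h equilibration in HBSS with 25 mM glucose and 25 mM HEPES, 10 µM compound (1% DMSO final) was added apically. Basolateral concentration measured by LC/MS/MS over 3600 s, Papp calculated, duplicates, propranolol and mannitol controls.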

[7] = Half life in iv dosed Sprague-Dawley rat; type: ADME, organism-based; settings: in vivo; method in brief: as §1
[8] = Protein binding in plasma; type: ADME, cell-free; settings: rat, read-out: PPB (converted)
Method in brief: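 Rat plasma; binding determined by equilibrium dialysis or ultrafiltration.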

Osteoclast = test: Effect on collagen […] in osteoclast bone resorption assay; type: functional, cell-based; settings: Homo sapiens
Method in brief: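 Human osteoclastoma-derived osteoclasts on bovine cortical bone slices, incubated 48 h with a range of compound concentrations. Type-I collagen C-telopeptide release measured by ELISA.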

Cathepsin S = Cathepsin S (Homo sapiens, UniProt P25774); test: Inhibition of human cathepsin S; settings: read-out: Ki app
Sequence of Cathepsin S (P25774 whole entry): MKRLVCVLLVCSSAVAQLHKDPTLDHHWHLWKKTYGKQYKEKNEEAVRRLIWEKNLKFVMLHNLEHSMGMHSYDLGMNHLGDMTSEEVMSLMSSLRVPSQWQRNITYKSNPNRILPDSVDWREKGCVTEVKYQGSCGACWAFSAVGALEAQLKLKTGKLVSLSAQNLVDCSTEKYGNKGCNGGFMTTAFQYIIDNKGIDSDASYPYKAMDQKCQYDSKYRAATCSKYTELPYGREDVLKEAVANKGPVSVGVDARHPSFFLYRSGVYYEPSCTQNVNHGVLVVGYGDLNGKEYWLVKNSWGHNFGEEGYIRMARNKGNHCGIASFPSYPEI

Cathepsin K [9] = molecular target: T2, Cathepsin K (Rattus norvegicus, UniProt O35186); test: Inhibition of rat cathepsin K; settings: read-out: Ki app
T2 sequence (O35186 whole entry): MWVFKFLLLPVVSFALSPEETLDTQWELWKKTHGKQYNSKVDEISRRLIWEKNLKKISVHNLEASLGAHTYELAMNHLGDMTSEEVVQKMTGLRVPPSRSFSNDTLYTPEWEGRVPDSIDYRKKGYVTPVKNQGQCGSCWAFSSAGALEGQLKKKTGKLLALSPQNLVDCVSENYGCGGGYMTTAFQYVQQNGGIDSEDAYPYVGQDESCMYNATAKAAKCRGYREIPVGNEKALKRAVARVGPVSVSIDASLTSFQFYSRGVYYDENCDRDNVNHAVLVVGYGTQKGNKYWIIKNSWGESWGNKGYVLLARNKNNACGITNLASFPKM
Method in brief: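 Recombinant enzyme; fluorogenic peptide substrate (typically Cbz-Phe-Arg-AMC) in 100 mM sodium acetate pH 5.5 with 20 mM cysteine and 5 mM EDTA, ambient temperature. Reaction started by adding enzyme to inhibitor plus substrate at variable inhibitor concentrations; AMC fluorescence (ex 360, em 460 nm) followed as progress curves. Ki,app obtained by fitting to the competitive velocity equation or the slow-binding progress-curve equation.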

[10] = Oral bioavailability in cynomolgus monkey; type: ADME, organism-based, Macaca fascicularis; settings: in vivo
Method in brief: (§3)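 Cynomolgus monkeys (male, n = 3) in an iv × po crossover. Dosed by 1-h iv infusion of 1-2 mg/kg via temporary saphenous vein catheter, then 2-4 mg/kg oral gavage 7 days later. Vehicle: aqueous <2% DMSO, <20% hydroxypropyl-β-cyclodextrin. Femoral-vein plasma measured by LC/MS/MS, LLOQ 1.0-10 ng/mL. Parameters by noncompartmental methods.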

[11] = Volume of distribution in iv dosed cynomolgus monkey; type: ADME, organism-based, Macaca fascicularis; settings: in vivo, read-out: Vdss; method in brief: as §3
[12] = Clearance in iv dosed cynomolgus monkey; type: ADME, organism-based, Macaca fascicularis; settings: in vivo; method in brief: as §3
[13] = Half life in iv dosed cynomolgus monkey; type: ADME, organism-based, Macaca fascicularis; settings: in vivo; method in brief: as §3
Cathepsin L2 = molecular target: T3, Cathepsin L2 (Homo sapiens, UniProt O60911); test: Inhibition of human cathepsin V; settings: read-out: Ki app; method in brief: as §2
T3 sequence (O60911 whole entry): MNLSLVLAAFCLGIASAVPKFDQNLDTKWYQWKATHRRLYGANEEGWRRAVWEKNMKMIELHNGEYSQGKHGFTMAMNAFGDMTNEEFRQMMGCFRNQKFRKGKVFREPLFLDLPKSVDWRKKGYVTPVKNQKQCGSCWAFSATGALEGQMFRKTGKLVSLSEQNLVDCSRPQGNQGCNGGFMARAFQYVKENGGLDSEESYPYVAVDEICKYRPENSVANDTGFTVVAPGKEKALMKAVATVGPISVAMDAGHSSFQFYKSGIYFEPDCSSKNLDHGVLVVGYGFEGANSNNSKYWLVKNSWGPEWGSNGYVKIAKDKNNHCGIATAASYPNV

Structure (SMILES)	Ki (Cathepsin B) [nM]	Papp [3] [×10⁻⁶ cm/s]	Ki (Cathepsin K [5]) [nM]	Papp at 10 µM [6] [×10⁻⁶ cm/s]	fraction unbound [8]	IC50 (Osteoclast) [nM]	Ki (Cathepsin S) [nM]	Ki (Cathepsin K [9]) [nM]	other results
CC(C)C[C@H](NC(=O)c1cc2ccccc2o1)C(=O)N[C@@H]1C(=O)CN(S(=O)(=O)c2ccccn2)CC[C@@H]1C	32	68	0.0099	55	0.053	20			clearance [1]: 80.5 mL/min/kg; Vd [2]: 4.7 L/kg; bioavailability [4]: < 5.4%; half-life [7]: 58.5 min
CC(C)C[C@H](NC(=O)c1cc2ccccc2o1)C(=O)N[C@@H]1CC[C@H](C)N(S(=O)(=O)c2ccccn2)CC1=O							110	790	
CC(C)C[C@H](NC(=O)c1cc2ccccc2o1)C(=O)N[C@@H]1CC[C@@H](C)N(S(=O)(=O)c2ccccn2)CC1=O							92	430	
CC(C)C[C@H](NC(=O)c1cc2ccccc2o1)C(=O)N[C@H]1C(=O)CN(S(=O)(=O)c2ccccn2)CC[C@H]1C	> 1000		42						
CC(C)C[C@H](NC(=O)c1cc2ccccc2o1)C(=O)N[C@@H]1C(=O)CN(S(=O)(=O)c2ccccn2)CC[C@H]1C	> 1000		1.5						
CC(C)C[C@H](NC(=O)c1cc2ccccc2o1)C(=O)N[C@H]1C(=O)CN(S(=O)(=O)c2ccccn2)CC[C@@H]1C	> 1000		19						
CC(C)C[C@H](NC(=O)c1cc2ccccc2o1)C(=O)N[C@@H]1C[C@@H](C)CN(S(=O)(=O)c2ccccn2)CC1=O			30				300	> 1000	
CC(C)C[C@H](NC(=O)c1cc2ccccc2o1)C(=O)N[C@H]1C[C@H](C)CN(S(=O)(=O)c2ccccn2)CC1=O		56	0.14	49	0.044	35	5.8	73	clearance [1]: 34.4 mL/min/kg; Vd [2]: 1.46 L/kg; bioavailability [4]: 26.2%; half-life [7]: 51.6 min
CC(C)C[C@H](NC(=O)c1cc2ccccc2o1)C(=O)N[C@H]1CCCN(S(=O)(=O)c2ccccn2)CC1=O		53		57	0.03	63			bioavailability [10]: 7.3%; Vd [11]: 0.72 L/kg; clearance [12]: 13.9 mL/min/kg; half-life [13]: 36.5 min; Ki (Cathepsin L2): 1.8 nM
CC(C)C[C@H](NC(=O)c1cc2ccccc2o1)C(=O)N[C@H]1CC[C@H](C)N(S(=O)(=O)c2ccccn2)CC1=O							42	680	
CC(C)C[C@H](NC(=O)c1cc2ccccc2o1)C(=O)N[C@H]1C[C@@H](C)CN(S(=O)(=O)c2ccccn2)CC1=O			29				350	> 1000	
CC(C)C[C@H](NC(=O)c1cc2ccccc2o1)C(=O)N[C@@H]1C[C@H](C)CN(S(=O)(=O)c2ccccn2)CC1=O			4.5				8.3	660	
CC(C)C[C@H](NC(=O)c1cc2ccccc2o1)C(=O)N[C@H]1CC[C@@H](C)N(S(=O)(=O)c2ccccn2)CC1=O [RELACATIB]	13	47		47	0.032	22	1.6	8	clearance [1]: 19.5 mL/min/kg; Vd [2]: 1.79 L/kg; bioavailability [10]: 27.6%; bioavailability [4]: 89.4%; Vd [11]: 0.95 L/kg; clearance [12]: 11.7 mL/min/kg; half-life [13]: 168 min; half-life [7]: 109 min; Ki (Cathepsin L2): 0.063 nM
